Compound activity from PubChem BioAssay.
Diaphorase act: counter-screen for diaphorase-based assays: diaphorase activators and chemical reducers | activation factor at 20 µM | actives 0.005% (n = 190,000) | AID 1229 | Diaphorase/resazurin coupled assay, resorufin fluorescence, 16 min; stronger effect = higher value; 1 = vehicle wells, 0 = NADH-free wells;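 active = diaphorase activity raised at least twofold by the compound at 20 µM; inactive = activation factor below 2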
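Material: Purified diaphorase enzyme from Clostridium kluyveri | Buffer or medium: 50 mM HEPES pH 7.4 with 4.542 mM MgCl2, 0.005% Tween 20 | Times: 16 min enzyme reaction, ambient temperature | Signal: Red resorufin fluorescence at 544/590 nm excitation/emission | Measure: Increased resorufin signal from activators or reducing compounds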
PMI act hi M6P: increases human PMI activity with near-saturating mannose 6-phosphate | P34949 | coupled PMI enzyme assay, resazurin fluorescence, 20 min; stronger effect = higher value; 1 = untreated enzyme, 0 = substrate-free blank | activation factor at 20 µM | actives 0.34% (n = 190,000) | AID 1216;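 active = activation factor of 2 or more at 20 µM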
Target sequence (P34949 whole entry, looked up): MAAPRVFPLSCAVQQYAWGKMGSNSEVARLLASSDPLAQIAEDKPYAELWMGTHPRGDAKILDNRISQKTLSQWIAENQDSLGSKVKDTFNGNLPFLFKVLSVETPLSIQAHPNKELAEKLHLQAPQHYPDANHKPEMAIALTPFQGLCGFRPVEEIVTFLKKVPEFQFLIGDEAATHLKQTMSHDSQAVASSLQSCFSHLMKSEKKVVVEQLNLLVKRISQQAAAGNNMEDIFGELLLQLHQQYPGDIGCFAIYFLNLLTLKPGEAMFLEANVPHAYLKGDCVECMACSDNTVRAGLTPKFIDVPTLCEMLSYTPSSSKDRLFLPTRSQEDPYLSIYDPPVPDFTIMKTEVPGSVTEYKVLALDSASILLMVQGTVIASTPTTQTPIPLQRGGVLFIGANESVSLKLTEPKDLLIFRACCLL
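Material: human phosphomannose isomerase with PGI, G6PDH, diaphorase coupling enzymes; amount: PMI at 15 ng/mL final; also added: Mannose-6-phosphate 1.0 mM (near-saturating) plus 0.22 mM NADP+; incubation: enzyme reaction with compound 20 min at room temperature; signal: resorufin fluorescence (Ex 544/Em 590 nm) from resazurin via diaphorase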
Diaphorase inh: diaphorase inhibition or chemical oxidation counter-screen; diaphorase resazurin-to-resorufin fluorescence, NADH, 16 min; bacterial (C. kluyveri) enzyme, not human; actives 0.69% (n = 190,000); AID 1217; inhibition, % at 20 µM;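 active = primary screen inhibition at 20 µM above a set limit, cut at about 50% in these data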;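 note: plate controls were DMSO with full reaction for no effect and wells lacking NADH for full effect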
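Assay system – diaphorase enzyme from Clostridium kluyveri · Amount – diaphorase 0.14 U/mL (working solution) · Times – reaction incubation of 16 min at room temperature · Controls – No-NADH positive control and DMSO neutral control · Signal – resorufin fluorescence 544/590 nm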
G6PDH counter: inhibits Leuconostoc G6PDH, flagging false hits in G6PDH-based assays; Purified L. mesenteroides G6PDH, diaphorase/resazurin coupled fluorescence, 45 min; inhibition, % at 5 µM; actives 0.12% (n = 200,000); AID 1020; in the data active = inhibition above about 50%
PMI act: increases human mannose-6-phosphate isomerase activity. P34949. AID 1214. actives 0.005% (n = 190,000). activation factor at 20 µM. purified human PMI, coupled resazurin fluorescence, 20 min; stronger effect = higher value; 1 = vehicle control, 0 substrate-free wells;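 active = activation factor of 2 or more at 20 µM, relative to plate controls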
Redox H2O2 prof: compounds producing H2O2 with reducing agent – biochemical, NIH compound library profiling, artefact control for MLSCN library redox annotation, primary screen; DTT-dependent redox cycling H2O2, phenol red/HRP absorbance; 100% = 100 µM peroxide control, 0% = buffer; activation, % at 10 µM; actives 0.03% (n = 200,000); AID 878;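 active = activation of at least 50% relative to the plate's high and low controls in the primary single-dose screen; inactive = activation below 50%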;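 note: compound incubated with DTT at 0.8 mM final as the reducing agent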
* marks the source's active call; other numbers are inactive results; . = not tested or not shown. Hits are enriched below; roughly 1.1% of the tested compounds scored in any of these assays.

SMILES	Diaphorase act	PMI act hi M6P	Diaphorase inh	G6PDH counter	PMI act	Redox H2O2 prof
CC1=CC=CN2C1=NC(=O)CC2(C)C(=O)N(CC(=O)NC1CCCC1)c1cc(C)cc(C)c1 (configuration not stated)	1	1.1	3.9	2.4	1.1	-1.0
CCOC(=O)CON1C(=O)c2ccccc2C1=O	0.9	1	12.4	9.3	1	6.7
CC(C)CCNC(=O)CNC(=S)N(Cc1ccccc1)Cc1cccnc1	1	1.1	0.0	-1.7	1	-0.2
O=C(NC1CCS(=O)(=O)C1)/C(=C/c1ccco1)NC(=O)c1ccccc1 (configuration not stated)	0.5	1	54.9*	2.1	1.1	-0.1
CCOC(=O)c1c(C)n(-c2ccc(C)cc2)c2c(C(C(C)=O)C(=O)O)c(Br)c(O)c(O)c12 (configuration not stated)	0.3	0.7	72.3*	8.6	0.6	0.2
O=C1/C(=C\c2ccc(O)c(O)c2)C(c2ccccc2)=NN1c1ccccc1	0.4	0.8	64.6*	17.2	0.6	-0.2
Cc1c(Nc2cc(N3CCCCCC3)c3nonc3c2[N+](=O)[O-])c(=O)n(-c2ccccc2)n1C	0.5	0.5	51.4*	12.4	0.4	0.0
Cc1ccc(C(c2nnnn2Cc2ccccc2)N2CCN(Cc3ccccc3)CC2)cc1 (configuration not stated)	0.2	1	79.4*	8.3	0.9	1.3
Nc1ccccc1S(=O)(=O)NC1=NCCCCC1	1	1	0.7	12.2	0.9	-0.2
O=c1nc2c(O)cccn2c2c1c(=O)[nH]c1ccccc12	0.3	0.7	74.7*	-8.2	1	0.2
CCCn1c(=S)[nH]c2ccccc2c1=O	0.8	1	19.1	14.3	1	-0.3
CC(C)c1ccc(CN2CCN(C(=O)CCl)CC2)cc1	1	1.2	1.7	0.9	1.1	-2.0
Cc1ccc(SC(C)C(=O)Nc2ccc(S(=O)(=O)N3CCOCC3)cc2)cc1 (configuration not stated)	0.5	0.9	52.7*	10.4	0.8	-8.2
CCC(C)NC(=O)CN1C(=O)NC2(CCc3ccccc3C2)C1=O (configuration not stated)	0.9	0.9	5.0	4.5	0.9	-2.1
CCOc1ccc(NC(=O)Nc2ccc3nsnc3c2)cc1	0.8	0.7	17.7	4.9	0.9	0.0
O=C(Nc1ccc2nc(-c3ccco3)c(-c3ccco3)nc2c1)NC1CC1	0.2	1	79.7*	22.2	1.3	-0.1
O=C(COC(=O)C(c1ccccc1)c1ccccc1)NCc1ccco1	1	0.9	-1.1	-4.0	1	0.0
O=C1NC(=S)S/C1=C\c1ccc(SCc2ccco2)o1	0.2	0.9	80.9*	13.2	0.9	-0.1
O=C1NC(=S)S/C1=C\c1ccc(SCc2ccccc2)o1	0.6	0.3	35.4	-13.2	0.2	-0.4
O=C(CSc1nnc(NC2CCCCC2)s1)Nc1ccc2c(c1)C(=O)c1ccccc1C2=O	0.6	1.7	43.6	7.5	1.5	0.0
N#Cc1cccc(N=Cc2c(O)ccc3ccccc23)c1	0.6	0.4	36.4	62.1*	0.6	-0.1
CNC(=S)NC(CC(=O)OC)c1ccc2c(c1)OCO2 (configuration not stated)	1	0.9	3.5	3.4	0.9	-1.5
CN(Cc1cc([N+](=O)[O-])c2cccnc2c1O)C1CCCCC1	0.8	0.5	21.6	20.5	0.8	0.1
CC(C)(C)OC(=O)[C@H](Cc1ccccc1)NC(=O)c1nc[nH]c1C(=O)NC1CCN(C(=O)OC(C)(C)C)CC1	0.5	0.7	51.8*	13.5	0.7	0.4
COc1ccc(CN(Cc2cc3cccc(C)c3n3nnnc23)C(=O)N2CCOCC2)cc1	0.8	1	15.6	6.8	0.9	-0.1
SMILES	Diaphorase act	PMI act hi M6P	Diaphorase inh	G6PDH counter	PMI act	Redox H2O2 prof
CC(C)N=c1scc(-c2ccco2)n1/N=C/c1ccc(O)c(O)c1	0.4	0.8	59.2*	14.5	0.4	-9.0
CN=c1scc(-c2cccs2)n1/N=C/c1ccccc1O	0.8	0.9	19.1	-1.6	0.9	0.3
Cc1ccc2nc3c(cc(C(=O)NCc4ccco4)c(=N)n3Cc3ccco3)c(=O)n2c1	.	.	.	4.8	.	12.2
Cc1ccc2[nH]c(=S)cc(C)c2c1	0.7	1.4	25.1	6.2	0.9	0.9
O=[N+]([O-])c1cc(Cl)c2cccnc2c1O	0.6	0.5	39.8	46.3	0.9	0.8
CCOC(=O)c1sc(-n2[nH]c(C)cc2=O)nc1C	1	2.4*	0.9	8.8	1.6	-0.5
CCOC(=O)C1=C(C)N(CC(C)C)C(=O)C1	0.8	0.9	15.7	6.7	0.9	-0.7
Cc1nc2nc(-c3ccc(Cl)cc3)cn2nc1C	0.8	1.1	17.7	1.0	1	0.1
CCOc1ccc(C2Nc3cccc4cccc(c34)N2)cc1OC	0.3	0.7	65.3*	13.1	0.9	0.3
CSc1nnc(-c2cc(-c3ccc(C)cc3)nc3ccccc23)o1	1	1.2	1.2	-3.2	1.2	0.6
S=C(Nc1ccc2nsnc2c1)N1CCCCCC1	.	.	.	59.6*	.	-0.1
CCOC(=O)c1c(C)c(C(=O)O)n(C)c1C	0.9	0.9	11.8	3.6	1	2.5
C=CCOc1c(OC)cc(/C=N/Nc2cccc(C(=O)O)c2)c(Br)c1Br	0.6	2.4*	36.7	-5.8	1.6	-0.3
COCCN=c1scc(-c2ccco2)n1/N=C/c1ccc(O)c(O)c1O	0.2	0.5	79.7*	16.2	0.3	-1.9
O=C(N/N=C\c1ccc(-c2ccccc2[N+](=O)[O-])o1)C1COc2cc3ccccc3cc2O1 (configuration not stated)	0.4	0.3	64.4*	19.0	0.3	0.7
O=C(O)CSc1nnnn1C1CCCCC1	1.2	1.1	-16.4	8.1	1.1	0.0
CCOC(=O)N1CCN(C(=O)c2ccc3c(=O)n(-c4ccc(OC)cc4OC)c(=S)[nH]c3c2)CC1	0.6	1	43.6	-0.3	1.1	2.2
NC(CO)C(=O)NNCc1ccc(O)c(O)c1O (configuration not stated)	0.3	0.4	73.6*	31.4	0.2	0.8
FC(F)Oc1cccc(NC(=S)N2CCN(c3ccccn3)CC2)c1	0.3	0.4	69.6*	0.5	0.3	-0.4
Cc1ccc(S(=O)(=O)Oc2ccc(/C=N/NC(=O)c3cccnc3)cc2)cc1	0.8	0.8	20.5	14.2	0.8	-1.6
